These compounds were tested against T1, Glucocorticoid receptor (Homo sapiens) (UniProt P04150) (assay: Relative binding affinity against glucocorticoid receptor).
T1 sequence (whole entry): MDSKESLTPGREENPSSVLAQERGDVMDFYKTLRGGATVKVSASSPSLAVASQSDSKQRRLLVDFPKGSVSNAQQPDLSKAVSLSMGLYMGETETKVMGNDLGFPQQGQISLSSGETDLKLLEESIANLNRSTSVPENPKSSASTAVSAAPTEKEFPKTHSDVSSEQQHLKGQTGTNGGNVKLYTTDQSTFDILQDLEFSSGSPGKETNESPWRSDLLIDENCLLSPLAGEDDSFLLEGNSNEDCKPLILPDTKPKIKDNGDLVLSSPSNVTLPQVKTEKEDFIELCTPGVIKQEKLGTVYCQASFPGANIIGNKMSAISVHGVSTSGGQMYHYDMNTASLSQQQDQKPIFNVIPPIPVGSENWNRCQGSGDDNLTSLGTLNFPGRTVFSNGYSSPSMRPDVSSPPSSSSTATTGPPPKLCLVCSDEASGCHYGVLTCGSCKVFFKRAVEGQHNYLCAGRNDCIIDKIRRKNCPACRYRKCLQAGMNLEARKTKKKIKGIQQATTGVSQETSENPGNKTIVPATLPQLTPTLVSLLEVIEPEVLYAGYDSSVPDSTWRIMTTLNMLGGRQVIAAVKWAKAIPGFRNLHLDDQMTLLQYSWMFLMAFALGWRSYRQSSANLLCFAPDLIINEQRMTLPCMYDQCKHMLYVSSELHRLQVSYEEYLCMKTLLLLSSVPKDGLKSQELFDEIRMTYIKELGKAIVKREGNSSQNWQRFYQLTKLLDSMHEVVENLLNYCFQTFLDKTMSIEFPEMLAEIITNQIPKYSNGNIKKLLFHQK
Procedure, shortened: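 Competitive binding: each steroid incubated with receptor-containing cytosol and a radiolabelled marker selective for the receptor. Bound radioactivity separated by dextran-coated charcoal adsorption. The unlabelled radioligand standard curve used 9-10 concentrations; test steroids used 5-6. RBA = 100 × (radioligand conc for 50% displacement ÷ steroid conc for 50% displacement), with reference hormone set to 100. Mean of ≥3 experiments.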
In the case of `CC12C=CC3=C4CCCC=C4CCC3C1CC[C@]2(C)O` (stereo partly specified), the Relative binding affinity is reported as 0.3.
In the case of `CCC12CCC3=C4CCC(=O)C=C4CCC3C1CC[C@@H]2O` (stereo partly specified), the Relative binding affinity is reported as 5.1.
With `C#C[C@]1(O)CCC2C3CCC4=CC(=O)CCC4C3CCC21CC` (stereo partly specified) the Relative binding affinity was 14.
Compound `CC12CCC3=C4CCC(=O)C=C4CCC3C1CC[C@@]21CCS(=O)O1` (stereo partly specified) has a Relative binding affinity of 23.
Work on `CC12CCC3C4CCC(=O)C=C4CCC3C1CC[C@@]21CCS(=O)O1` (stereo partly specified) yielded a Relative binding affinity of 0.4.
`C[C@@H]1CC2=CC(=O)CCC2=C2CCC3(C)C(CC[C@]3(C)O)C21` (stereo partly specified) gave a Relative binding affinity of 6.1.
In the case of `CCC12CCC3C4CCC(=O)C=C4CCC3C1CC[C@@H]2O` (stereo partly specified), the Relative binding affinity is reported as 2.1.
`C[C@]1(O)CC[C@H]2[C@@H]3CCC4=CC(=O)CC[C@@H]4[C@H]3CC[C@@]21C` gave a Relative binding affinity of 1.5.
For `C[C@@H]1CC2=CC(=O)CCC2=C2C=CC3(C)C(CC[C@]3(C)O)C21` (stereo partly specified), the Relative binding affinity was 22.
`CC1(C)CC2=C3C=CC4(C)C(CC[C@]4(C)O)C3CCC2=CC1=O` (stereo partly specified) was tested, and the Relative binding affinity was 0.4.
`CC12C=CC3=C4CCC(=O)C=C4CCC3C1CCC2` (stereo unspecified) was tested, and the Relative binding affinity was 0.5.
`CC(=O)[C@H]1CCC2C3CCC4=CC(=O)CCC4=C3C=CC21C` (stereo partly specified) gave a Relative binding affinity of 1.5.
With `C[C@]12CC[C@H]3[C@@H](CCC4=CC(=O)CC[C@@H]43)[C@@H]1CC[C@@H]2O` the Relative binding affinity was 0.5.
`CCCC12CCC3C4CCC(=O)C=C4CCC3C1CC[C@@H]2O` (stereo partly specified) gave a Relative binding affinity of 2.1.
`C#C[C@]1(O)CCC2C3CCC4=CC(=O)CCC4=C3CCC21C` (stereo partly specified) was tested, and the Relative binding affinity was 5.7.
In the case of `CC(=O)[C@@]1(C)CCC2C3CCC4=CC(=O)CCC4=C3C=CC21C` (stereo partly specified), the Relative binding affinity is reported as 2.4.
Work on `C#C[C@]1(O)CCC2C3CCC4=CC(=O)CCC4C3CCC21CCC` (stereo partly specified) yielded a Relative binding affinity of 9.8.
`CCC12C=CC3=C4CCC(=O)C=C4C[C@@H](C)C3C1CC[C@]2(C)O` (stereo partly specified) gave a Relative binding affinity of 145.
`CCCC12CCC3=C4CCC(=O)C=C4CCC3C1CC[C@@H]2O` (stereo partly specified) was tested, and the Relative binding affinity was 1.9.
Compound `CC(=O)[C@H]1CCC2C3CCC4=CC(=O)CCC4=C3CCC21C` (stereo partly specified) has a Relative binding affinity of 5.1.
`CC12C=CC3=C4CCC(=O)C=C4CCC3C1CC[C@@]21CCC(=O)O1` (stereo partly specified) gave a Relative binding affinity of 62.
Work on `CC12C=CC3=CCCCC3C1CC[C@]2(C)O` (stereo partly specified) yielded a Relative binding affinity of 38.
Compound `CC(=O)[C@@]1(C)CCC2C3CCC4=CC(=O)CCC4=C3CCC21C` (stereo partly specified) has a Relative binding affinity of 4.5.
For `CC(=O)[C@H]1CC[C@H]2[C@@H]3CCC4=CC(=O)CC[C@@H]4[C@H]3CC[C@]12C`, the Relative binding affinity was 0.6.
`CC12C=CC3=C4CC(=O)CC=C4CCC3C1CC[C@]2(C)O` (stereo partly specified) gave a Relative binding affinity of 68.
`CCC12C=CC3=C4CCC(=O)C=C4CCC3C1CC[C@@H]2O` (stereo partly specified) was tested, and the Relative binding affinity was 20.
With `CC(=O)[C@@]1(C)CCC2C3CCC4=CC(=O)CCC4C3CCC21C` (stereo partly specified) the Relative binding affinity was 0.7.
`CC12C=CC3=C4CCC(=O)C=C4CCC3C1CCC2=O` (stereo unspecified) was tested, and the Relative binding affinity was under 0.1.
`C[C@]1(O)CC[C@H]2[C@@H]3CCC4=CC(=O)CCC4=C3C=C[C@@]21C` (stereo in doubt; 12) was tested, and the Relative binding affinity was 26.
`CCCC12C=CC3=C4CCC(=O)C=C4CCC3C1CC[C@@H]2O` (stereo partly specified) was tested, and the Relative binding affinity was 6.
Work on `CC12CCC3=C4CCC(=O)C=C4CCC3C1CC[C@]2(C)O` (stereo partly specified) yielded a Relative binding affinity of 6.
`C#C[C@]1(O)CCC2C3CCC4=CC(=O)CCC4=C3C=CC21CCC` (stereo partly specified) was tested, and the Relative binding affinity was 6.4.
`CC12CCC3C4CCC(=O)C=C4CCC3C1CC[C@@]21CCC(=O)O1` (stereo partly specified) showed a Relative binding affinity of 0.1.
Compound `C#C[C@]1(O)CC[C@H]2[C@@H]3CCC4=CC(=O)CCC4=C3C=C[C@@]21C` has a Relative binding affinity of 11.
In the case of `C#C[C@]1(O)CCC2C3CCC4=CC(=O)CCC4=C3CCC21CC` (stereo partly specified), the Relative binding affinity is reported as 17.
`C[C@]1(O)CC[C@H]2[C@@H]3CCC4=CC(=O)CCC4=C3C=C[C@@]21C` (stereo in doubt; 39) was tested, and the Relative binding affinity was 26.
`C#C[C@]1(O)CCC2C3CCC4=CC(=O)CCC4=C3CCC21CCC` (stereo partly specified) showed a Relative binding affinity of 5.5.
With `C[C@]12CCC3=C4CCC(=O)C=C4CC[C@H]3[C@@H]1CC[C@@H]2O` the Relative binding affinity was 1.6.
`C[C@@H]1CC2=CC(=O)CC[C@@H]2[C@H]2CC[C@@]3(C)[C@@H](CC[C@]3(C)O)[C@@H]21` gave a Relative binding affinity of 1.4.
With `C#C[C@]1(O)CC[C@H]2[C@@H]3CCC4=CC(=O)CCC4=C3C=C[C@@]21CC` the Relative binding affinity was 77.
With `CCC12C=CC3=C4CCC(=O)C=C4CCC3C1CC[C@]2(C)O` (stereo partly specified) the Relative binding affinity was 155.
`CC1=C2CCC3C(=C2CCC1=O)C=CC1(C)C3CC[C@]1(C)O` (stereo partly specified) was tested, and the Relative binding affinity was 0.5.
Compound `CC12C=CC3=C4CCC(=O)C=C4CCC3C1CC[C@@]21CCS(=O)O1` (stereo partly specified) has a Relative binding affinity of 35.
Compound `CC12CCC3=C4CCC(=O)C=C4CCC3C1CC[C@@]21CCC(=O)O1` (stereo partly specified) has a Relative binding affinity of 17.
`CC1CC2=C3C=CC4(C)C(CC[C@]4(C)O)C3CCC2=CC1=O` (stereo partly specified) gave a Relative binding affinity of 1.5.
`CC1(C)CC2C(=C3CCC(=O)C=C31)C=CC1(C)C2CC[C@]1(C)O` (stereo partly specified) was tested, and the Relative binding affinity was 1.2.

Reference: ChEMBL document CHEMBL1123211, “Correspondence analysis applied to steroid receptor binding” (J Med Chem, 1986)
